Laboratory results taken from publication PMC5817038 (Bioorganic & medicinal chemistry letters, 2018).
Like-named read-outs stand apart in the source and are kept apart here. Blank lines part the entries; values can stand above or below the compound they belong to.

Legend:
IDH1-R132H = IDH1-R132H (Homo sapiens, UniProt O75874, R132H); type: biochemical
[1] = normal mice; cited from earlier work
wild-type IDH1 = conditions: read-out: IC50 against wild-type IDH1 (reported); literature value; cited from earlier work
[2] = test system: IDH1-mutated glioma xenografts; conditions: cited from earlier work
[3] = test system: HCT116 colorectal carcinoma cell line expressing heterozygous IDH1-R132H; test: Cell uptake of radiolabeled compounds, IDH1-mutated HCT116 vs isogenic WT-IDH1; type: cell-based
Method in brief: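 Isogenic HCT116 lines expressing IDH1-R132H or wild-type IDH1 were incubated with the 125I-labelled iodo analogue or the 18F-labelled fluoro inhibitor, no-carrier-added, and cell-associated radioactivity was measured over time. Uptake ratio is mutant IDH1 over WT-IDH1 uptake. Three wells per point, mean ± SEM; Student's t-test, P < 0.05.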

[4] = test system: IDH1-mutated astrocytoma cell line (IMA); test: Cell uptake of radiolabeled compounds, IDH1-mutated astrocytoma; type: cell-based; conditions: time course
Method in brief: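 Radioiodinated or 18F-labelled test compounds, prepared no-carrier-added, were incubated with IDH1-mutated cells and their isogenic WT-IDH1 counterparts. Uptake was followed over time, starting at 5 min, and compared between mutant and WT lines as uptake ratios. Each condition was run in three wells, reported as mean ± SEM, with significance by Student's t-test.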

[5] = test system: HCT116 IDH1-R132H tumor xenografts; test: Tissue distribution in athymic mice bearing IDH1-mutated HCT116 tumor xenografts; type: in vivo
Method in brief: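 Athymic mice bearing IDH1-mutated HCT116 xenografts received either the 131I- or the 18F-labelled test compound, in separate groups. Tissues were sampled from 0.5 to 4 h after injection. Uptake is given as %ID/g, or as %ID for liver plus intestines. Five animals per time point, mean ± SEM. WT-IDH1 tumour-bearing mice were also examined at 1–4 h.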

Sequence of IDH1-R132H (O75874 whole entry R132H): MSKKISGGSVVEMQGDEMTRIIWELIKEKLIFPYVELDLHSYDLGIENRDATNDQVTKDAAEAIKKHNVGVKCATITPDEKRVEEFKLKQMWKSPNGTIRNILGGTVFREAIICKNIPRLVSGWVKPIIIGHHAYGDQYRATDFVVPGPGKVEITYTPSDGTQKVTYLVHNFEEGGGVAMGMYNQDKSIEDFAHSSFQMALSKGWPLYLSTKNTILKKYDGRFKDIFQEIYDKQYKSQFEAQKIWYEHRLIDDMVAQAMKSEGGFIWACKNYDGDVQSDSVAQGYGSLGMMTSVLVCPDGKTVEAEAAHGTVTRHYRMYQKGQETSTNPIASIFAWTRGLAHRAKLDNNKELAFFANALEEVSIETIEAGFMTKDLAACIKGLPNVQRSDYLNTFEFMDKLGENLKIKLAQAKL

Compound: Cc1ccccc1C(C(=O)NC1CCCCC1)N(C(=O)Cn1ccnc1C)c1cccc(I)c1 (stereo not shown) [compound 1]
enzyme inhibition (maximal) (IDH1-R132H; at 6.12 μM): 100%

Compound: Cc1ccccc1C(C(=O)NC1CCCC1)N(C(=O)Cn1cnc2ccccc21)c1cccc(F)c1 (stereo not shown) [ML-309]
blood-brain-barrier (BBB) permeability [1]: lack of blood-brain-barrier (BBB) permeability

Compound: Cc1ccccc1C(C(=O)NC1CCCCC1)N(C(=O)Cn1ccnc1C)c1cccc(F)c1 (stereo not shown) [AGI-5198]
inhibition at 12.25 µM (IDH1-R132H; read-out: enzyme inhibition (maximal)): 100% | IC50 (wild-type IDH1): > 100 µM | D-2-HG production [2]: inhibit D-2-HG production | anti-tumor effect [2]: anti-tumor effects

Now from value to compound, other results behind:

uptake and retention in brain ([5]; 0.5-4 h): very low | tumor uptake ([5]; 0.5 h post injection): 0.84 ± 0.18 % ID/g | blood activity ([5]; 30 min post injection): 0.88 ± 0.16 % ID/g | peak tumor-to-muscle ratio (TMR) ([5]; 2 h): 2.5 ± 1.0 | peak tumor-to-blood ratio (TBR) ([5]; 4 h): 3.0 ± 1.3 | blood activity ([5]; 4 h post injection): ~ 0.1 % ID/g | liver and intestines, share of injected dose ([5]; 4 h post injection): 87 ± 7 % ID | tumor uptake ([5]; 4 h post injection): 0.33 ± 0.08 % ID/g | stability against dehalogenation in vivo ([5]; mouse, in vivo): stable against dehalogenation in vivo
Compound: Cc1ccccc1C(C(=O)NC1CCCCC1)N(C(=O)Cn1ccnc1C)c1cccc([18F])c1 (stereo not shown) [[^18F]AGI-5198]
uptake ratio IDH1-mutated/WT-IDH1 ([3]; HCT116, 5 min): about 1.6 | uptake ratio IDH1-mutated/WT-IDH1 ([3]; HCT116, 30 min, remaining at that level until 120 min): ~2.0 | uptake in IDH1-mutated vs WT-IDH1 cells [4]: higher only at 5 min but not thereafter

enzyme inhibition (maximal) (IDH1-R132H; at 12.25 μM): 71.3 ± 5.3%
Compound: Cc1ccccc1C(C(=O)NC1CCCCC1)N(C(=O)CNc1ccc(F)nc1)c1cccc(F)c1 (stereo not shown) [compound 2]
